# Measurements gathered from unrelated publications.
# Lines come from different studies, so protocols differ.
# Target: Mitogen-activated protein kinase kinase kinase 12 (MAP3K12, Homo sapiens, UniProt Q12852)
# Residues used in one study (Q12852 1-859): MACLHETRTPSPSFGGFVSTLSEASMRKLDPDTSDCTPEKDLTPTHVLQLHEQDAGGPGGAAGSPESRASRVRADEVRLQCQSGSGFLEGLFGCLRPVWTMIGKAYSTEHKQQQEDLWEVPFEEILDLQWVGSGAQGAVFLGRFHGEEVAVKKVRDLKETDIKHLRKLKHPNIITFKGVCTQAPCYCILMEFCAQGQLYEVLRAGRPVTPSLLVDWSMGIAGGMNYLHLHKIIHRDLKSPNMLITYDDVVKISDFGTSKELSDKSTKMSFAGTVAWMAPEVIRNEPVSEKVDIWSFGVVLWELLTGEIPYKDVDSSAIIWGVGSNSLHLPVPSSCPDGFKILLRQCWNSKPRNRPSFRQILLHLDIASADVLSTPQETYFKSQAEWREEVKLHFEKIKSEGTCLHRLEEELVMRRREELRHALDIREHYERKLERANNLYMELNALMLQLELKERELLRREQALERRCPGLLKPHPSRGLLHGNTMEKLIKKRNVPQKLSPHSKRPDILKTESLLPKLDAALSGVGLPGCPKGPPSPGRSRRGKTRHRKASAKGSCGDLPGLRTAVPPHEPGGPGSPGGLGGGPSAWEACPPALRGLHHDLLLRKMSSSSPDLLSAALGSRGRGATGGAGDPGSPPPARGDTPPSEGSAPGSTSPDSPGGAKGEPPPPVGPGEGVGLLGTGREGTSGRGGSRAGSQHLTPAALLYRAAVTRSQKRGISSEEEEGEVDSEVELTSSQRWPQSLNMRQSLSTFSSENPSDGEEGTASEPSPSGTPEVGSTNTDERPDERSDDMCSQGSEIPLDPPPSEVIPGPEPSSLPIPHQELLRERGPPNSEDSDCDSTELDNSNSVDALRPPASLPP
Compound,assay,setting,remaining binding [%]
C[C@@H]1CCN(c2nccc(-c3cnn4ncccc34)n2)C1,binding,1 µM,75
FC(F)(F)Oc1cccc(-c2cnc3ccc(-c4ccncc4)nn23)c1,"cell-free assay, competition with immobilised ligand",5 µM,45
CC(=O)C1=C(C)N(c2cccc(C(F)(F)F)c2)C(=O)N[C@@H]1c1ccc(C#N)nc1,"cell-free assay, competition with immobilised ligand",1 µM,86.8
CN(c1nccc(-c2cnn3ncccc23)n1)C1CC1,binding,1 µM,100
COc1cnc(Nc2cccc(S(N)(=O)=O)c2)nc1N1CCN(c2ccccc2)CC1,"binding, competition with immobilised ligand",1 µM,72
O=C1CCc2cc(Nc3cc(OC4CCOCC4)c([N+](=O)[O-])cc3Cl)ccc2N1,"cell-free assay, competition with immobilised ligand",1 µM,100
COc1ncc2cc3ccccc3nc2c1C#N,"cell-free assay, competition with immobilised ligand",5 µM,81
CN([C@@H]1CCc2c(CC(=O)O)c3ccccc3n2C1)S(=O)(=O)c1ccc(F)cc1,"cell-free assay, competition with immobilised ligand",1 µM,100
O=C(NCCCN1CCOCC1)c1ccc(Nc2nccc(-c3cc4ccccc4s3)n2)cc1,"binding, competition with immobilised ligand",1 µM,54
CN(C)c1nccc(-c2cnc3ncccn23)n1,binding,1 µM,67
O=C(c1ccc(Nc2nccc(-c3cc4ccccc4s3)n2)cc1)N1CCC(N2CCCC2)CC1,"binding, competition with immobilised ligand",1 µM,28
Cc1cc(-n2nc(Cc3cc(F)cc(C(F)(F)F)c3)nc2C)ccc1C(N)=O,"cell-free assay, competition with immobilised ligand",1 µM,100
O=C(NCC1CCOCC1)c1n[nH]cc1NC(=O)c1c(F)cccc1F,"binding, competition with immobilised ligand",1 µM,85
Cc1cnn2ncc(-c3ccnc(N(C)C)n3)c2c1,binding,1 µM,83
CN1CCN(c2cnc3c(C4CCN(C(=O)c5ccc(OC(F)(F)F)cc5N)CC4)ncnc3c2)CC1,"cell-free assay, competition with immobilised ligand",1 µM,100
N[C@H]1CCN(c2nccc(-c3cnn4ncccc34)n2)C1,binding,1 µM,71
Cc1nc(N2CC[C@@H](O)C2)ncc1-c1cc(C(F)(F)F)cc2[nH]ncc12,"binding, competition with immobilised ligand",1 µM,99
O=C(NCCCN1CCOCC1)c1ccc(Nc2ncc(Cl)c(-c3ccc(Cl)s3)n2)cc1,"binding, competition with immobilised ligand",1 µM,33
F[C@@H]1CCN(c2nccc(-c3cnn4ncccc34)n2)C1,binding,1 µM,100
CCN1CCN(Cc2ccc(C(=O)Nc3ccc(C)c(Oc4ccc5c(c4)CC(=O)N5)c3)cc2C(F)(F)F)CC1,"binding, competition with immobilised ligand",1 µM,100
